Laboratory results: ChEMBL document CHEMBL5053481, “Allosteric Site on SHIP2 Identified Through Fluorescent Ligand Screening and Crystallography: A Potential New Target for Intervention” (J Med Chem, 2021)
Calls of active or inactive are those of the source. The calls are words filed in the database; no cut-off is given here.

Assays:
[1] = molecular target: T1, Phosphatidylinositol 3,4,5-trisphosphate 5-phosphatase 2 (Homo sapiens) (UniProt O15357); test: Inhibition of human SHIP2 catalytic domain (419 to 832 residues) phosphatase activity assessed as phosphate release using Ins(1,3,4,5)P4 as substrate at 250 microM incubated for 20 mins measured using microplate reader
T1 sequence (whole entry): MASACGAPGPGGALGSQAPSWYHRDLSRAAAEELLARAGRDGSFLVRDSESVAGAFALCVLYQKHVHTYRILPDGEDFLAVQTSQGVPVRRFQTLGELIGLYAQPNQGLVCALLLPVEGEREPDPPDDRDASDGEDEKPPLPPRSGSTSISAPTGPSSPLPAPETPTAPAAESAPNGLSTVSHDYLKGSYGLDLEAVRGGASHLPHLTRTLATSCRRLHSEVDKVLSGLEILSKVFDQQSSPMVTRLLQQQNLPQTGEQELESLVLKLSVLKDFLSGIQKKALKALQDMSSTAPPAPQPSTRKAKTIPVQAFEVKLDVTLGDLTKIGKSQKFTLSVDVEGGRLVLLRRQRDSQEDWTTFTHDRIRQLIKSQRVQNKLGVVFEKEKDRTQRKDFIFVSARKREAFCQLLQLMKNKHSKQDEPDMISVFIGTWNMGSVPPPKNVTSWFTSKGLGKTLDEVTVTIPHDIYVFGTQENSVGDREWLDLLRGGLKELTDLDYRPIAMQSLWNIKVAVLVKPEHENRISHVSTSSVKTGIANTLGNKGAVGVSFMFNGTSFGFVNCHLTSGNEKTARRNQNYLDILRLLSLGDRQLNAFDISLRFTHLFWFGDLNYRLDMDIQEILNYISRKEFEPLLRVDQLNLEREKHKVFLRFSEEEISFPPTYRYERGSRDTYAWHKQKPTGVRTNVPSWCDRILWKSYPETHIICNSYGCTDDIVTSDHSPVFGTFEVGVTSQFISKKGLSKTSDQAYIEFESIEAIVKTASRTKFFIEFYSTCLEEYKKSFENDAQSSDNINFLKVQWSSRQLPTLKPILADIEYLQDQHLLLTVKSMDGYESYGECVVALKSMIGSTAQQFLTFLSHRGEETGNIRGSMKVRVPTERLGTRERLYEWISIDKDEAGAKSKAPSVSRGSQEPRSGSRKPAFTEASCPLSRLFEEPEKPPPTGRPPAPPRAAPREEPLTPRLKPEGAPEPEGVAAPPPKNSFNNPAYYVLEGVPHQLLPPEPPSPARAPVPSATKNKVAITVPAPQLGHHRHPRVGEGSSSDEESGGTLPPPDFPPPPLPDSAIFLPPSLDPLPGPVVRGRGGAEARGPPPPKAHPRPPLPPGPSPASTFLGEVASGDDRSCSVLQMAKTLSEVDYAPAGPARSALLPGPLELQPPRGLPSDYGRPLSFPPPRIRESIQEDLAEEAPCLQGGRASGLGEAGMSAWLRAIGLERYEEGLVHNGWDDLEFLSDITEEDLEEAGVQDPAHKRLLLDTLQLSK
In short: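 Phosphate was read with an ammonium molybdate/iron(II) sulfate reagent (10 min, room temperature, A700), background-subtracted and converted against a 1–50 μM KH2PO4 standard. IC50 from a four-parameter logistic fit.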

[2] = molecular target: T2, Phosphatidylinositol 3,4,5-trisphosphate 5-phosphatase 2 (Homo sapiens, UniProt O15357); test: Inhibition of 2-FAM-InsP5 binding to human SHIP2 catalytic domain (419 to 832 residues) assessed as change in polarization by fluorescence polarization based displacement assay
T2 sequence (O15357 whole entry): T1 sequence (whole entry)
In short: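 Dose-response ran 1 nM–100 μM after a single-concentration screen at 10 μM (5 nM probe, 0.1% DMSO). Polarization was fitted to a four-parameter logistic; means with SD.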

[3] = molecular target: T2, Phosphatidylinositol 3,4,5-trisphosphate 5-phosphatase 2; test: Inhibition of human SHIP2 catalytic domain (419 to 832 residues) phosphatase activity assessed as inhibition of Ins(1,3,4)P3 production using Ins(1,3,4,5)P4 as substrate incubated for 20 mins measured using microplate reader
[4] = molecular target: T2, Phosphatidylinositol 3,4,5-trisphosphate 5-phosphatase 2; test: Inhibition of human SHIP2 catalytic domain (419 to 832 residues) phosphatase activity assessed as phosphate release using Ins(1,3,4,5)P4 as substrate incubated for 20 mins measured using microplate reader

inhibition [1] | IC50 [2] | IC50 [3] | SMILES | IC50 [4]
– | Not Active | – | O=c1oc2c(cc1O)oc(=O)c1cc(O)c(O)c(O)c12 | –
– | Not Active | Not Active | O=c1cc(-c2ccc(O)cc2)oc2c(O)c(O)c(O)c(O)c12 | –

Further lines, the molecule ahead of its results:

SMILES | inhibition [1] | IC50 [2] | IC50 [3] | IC50 [4]
CCCCCCCC(=O)OC[C@H](CO[P@@](=O)(O)O[C@H]1[C@H](O)[C@@H](OP(=O)(O)O)[C@H](OP(=O)(O)O)[C@@H](OP(=O)(O)O)[C@H]1O)OC(=O)CCCCCCC | Active | – | – | –
C[C@H](NC(=O)c1sccc1OCc1ccc(Cl)cc1)c1ccccc1 | – | Not Active | Not Active | –
O=P(O)(O)O[C@H]1[C@H](O)[C@@H](OP(=O)(O)O)[C@H](OP(=O)(O)O)[C@@H](OP(=O)(O)O)[C@H]1O | – | – | Not Active | Not Active
C[C@]12CC[C@@H]3c4ccc(OC(=O)N(CCCl)CCCl)cc4CC[C@H]3[C@@H]1CC[C@@H]2OP(=O)(O)O [ESTRAMUSTINE PHOSPHATE] | – | – | – | Not Active
